From ChEMBL document CHEMBL5120742, “Multi-target weapons: diaryl-pyrazoline thiazolidinediones simultaneously targeting VEGFR-2 and HDAC cancer hallmarks” (RSC Med Chem, 2021)
pIC50: −log10 of the molar value. The source made the active and inactive calls. The rule behind the calls is not given here.

Assays:
[1] = target: T1, Histone deacetylase 7 (Homo sapiens, UniProt Q8WUI4); assay: Inhibition of recombinant human N-terminal GST-tagged HDAC7 (518 to end residues) expressed in baculovirus infected sf9 insect cells using BocLys(trifluoroacetyl)-AMC as substrate incubated for 30 mins by fluorescence assay
T1 sequence (Q8WUI4 whole entry): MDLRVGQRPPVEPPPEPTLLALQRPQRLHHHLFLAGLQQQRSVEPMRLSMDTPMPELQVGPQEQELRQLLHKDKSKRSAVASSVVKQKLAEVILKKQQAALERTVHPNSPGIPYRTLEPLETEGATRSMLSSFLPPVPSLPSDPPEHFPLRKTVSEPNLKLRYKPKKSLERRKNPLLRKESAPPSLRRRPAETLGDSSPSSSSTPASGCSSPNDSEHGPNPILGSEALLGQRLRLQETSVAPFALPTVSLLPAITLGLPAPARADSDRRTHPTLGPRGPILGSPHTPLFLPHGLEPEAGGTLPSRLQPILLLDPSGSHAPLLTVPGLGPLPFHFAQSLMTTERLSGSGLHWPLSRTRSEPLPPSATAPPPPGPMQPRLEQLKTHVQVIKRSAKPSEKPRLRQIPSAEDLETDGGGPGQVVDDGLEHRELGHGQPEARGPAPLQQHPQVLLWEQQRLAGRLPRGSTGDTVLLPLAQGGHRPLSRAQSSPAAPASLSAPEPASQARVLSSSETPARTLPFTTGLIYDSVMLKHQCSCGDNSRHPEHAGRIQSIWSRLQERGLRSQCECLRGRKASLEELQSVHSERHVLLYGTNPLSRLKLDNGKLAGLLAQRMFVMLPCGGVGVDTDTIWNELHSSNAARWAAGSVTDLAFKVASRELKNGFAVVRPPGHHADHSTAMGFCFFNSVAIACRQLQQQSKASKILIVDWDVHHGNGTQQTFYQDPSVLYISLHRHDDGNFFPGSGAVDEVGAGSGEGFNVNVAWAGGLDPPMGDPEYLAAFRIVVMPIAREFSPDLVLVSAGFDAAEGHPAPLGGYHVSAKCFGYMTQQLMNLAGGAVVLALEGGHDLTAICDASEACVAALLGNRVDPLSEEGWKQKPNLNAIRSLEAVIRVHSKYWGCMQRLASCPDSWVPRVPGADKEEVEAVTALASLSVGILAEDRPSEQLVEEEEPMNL
Outline: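 Recombinant HDAC7 was tested in a two-step fluorogenic assay. Boc-Lys(trifluoroacetyl)-AMC serves as substrate, then trypsin releases the fluorophore.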

[2] = target: T2, Vascular endothelial growth factor receptor 2 (Homo sapiens, UniProt P35968); assay: Inhibition of human VEGFR2 in HUVEC cells assessed as reduction in VEGFR2 phosphorylation at 10 uM incubated for 30 mins by anti-phospho VEGF Tyr 1175 antibody based assay relative to control; assay type: cell-based
Outline: (§1)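 HUVECs were seeded at 4000–5000 per well in DMEM with 10% FCS for 12 h, then held 24 h in serum. Compound (10 µM) was added with serum for 30 min at 37 °C. Cells were fixed in 4% formaldehyde and probed with anti-phospho-VEGFR Tyr1175 (1:1000), then an HRP secondary (1:5000). TMB signal was stopped with 2N H2SO4 and read at 450 nm. Percent inhibition is normalized to control.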

[3] = target: T2, Vascular endothelial growth factor receptor 2; assay: Inhibition of human VEGFR2 in HUVEC cells assessed as reduction in VEGFR2 phosphorylation incubated for 30 mins by anti-phospho VEGF Tyr 1175 antibody based assay; assay type: cell-based; outline: as §1
[4] = test system: MCF7; assay: Antiproliferative activity against human MCF7 cells assessed as reduction in cell viability after 48 hrs by MTT assay; assay type: functional, cell-based; conditions: MCF7, 48 h
Outline: (§2)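 MCF-7, K562, A549 and HT-29 lines were seeded in 96-well plates and kept overnight at 37 °C, 5% CO2, 95% humidity. They were then exposed to six concentrations (100 to 2.5) for 48 h. After PBS washes, MTT was added for 4 h at 37 °C and formazan was dissolved in DMSO. Absorbance was read at 570 nm. Survival is mean OD of treated wells over the negative control, and IC50 was derived from that.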

[5] = test system: K562; assay: Antiproliferative activity against human K562 cells assessed as reduction in cell viability after 48 hrs by MTT assay; assay type: functional, cell-based; conditions: K562, 48 h; outline: as §2
[6] = test system: A549; assay: Antiproliferative activity against human A549 cells assessed as reduction in cell viability after 48 hrs by MTT assay; assay type: functional, cell-based; conditions: A549, 48 h; outline: as §2
[7] = test system: HT-29; assay: Antiproliferative activity against human HT-29 cells assessed as reduction in cell viability after 48 hrs by MTT assay; assay type: functional, cell-based; conditions: HT-29, 48 h; outline: as §2
[8] = species: Gallus gallus; assay: Inhibition of angiogenesis in chicken chorioallantoic membrane assessed as reduction in number of branching capillaries at 1 to 10 ug/ul after 12 days in presence of human VEGF by stereomicroscopic analysis; conditions: Embryo, dose 1-10 µg/microl, time 12.0 day
[9] = target: Histone deacetylase 4 (Homo sapiens, UniProt P56524); assay: Binding affinity to recombinant human N-terminal His6-SUMO-tagged C-terminal SII-tagged HDAC4 expressed in Escherichia coli (BL21) DE3 pLysS cells assessed as melting temperature at 100 uM for 15 mins by thermal shift assay
Outline: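 HDAC4 catalytic domain (His6-SUMO/SII, E. coli) at 3 µM was mixed with 100 µM compound in DMSO and held 15 min at 30 °C, then 60 min more at 30 °C. Temperature was stepped by 2 °C with 10 min holds and samples were taken at each step. Samples were centrifuged at 18000g, 4 °C, and the soluble protein was run on SDS-PAGE. Band intensities were fitted to a logistic function, and Tm is the inflection point.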

T2 sequence (P35968 whole entry): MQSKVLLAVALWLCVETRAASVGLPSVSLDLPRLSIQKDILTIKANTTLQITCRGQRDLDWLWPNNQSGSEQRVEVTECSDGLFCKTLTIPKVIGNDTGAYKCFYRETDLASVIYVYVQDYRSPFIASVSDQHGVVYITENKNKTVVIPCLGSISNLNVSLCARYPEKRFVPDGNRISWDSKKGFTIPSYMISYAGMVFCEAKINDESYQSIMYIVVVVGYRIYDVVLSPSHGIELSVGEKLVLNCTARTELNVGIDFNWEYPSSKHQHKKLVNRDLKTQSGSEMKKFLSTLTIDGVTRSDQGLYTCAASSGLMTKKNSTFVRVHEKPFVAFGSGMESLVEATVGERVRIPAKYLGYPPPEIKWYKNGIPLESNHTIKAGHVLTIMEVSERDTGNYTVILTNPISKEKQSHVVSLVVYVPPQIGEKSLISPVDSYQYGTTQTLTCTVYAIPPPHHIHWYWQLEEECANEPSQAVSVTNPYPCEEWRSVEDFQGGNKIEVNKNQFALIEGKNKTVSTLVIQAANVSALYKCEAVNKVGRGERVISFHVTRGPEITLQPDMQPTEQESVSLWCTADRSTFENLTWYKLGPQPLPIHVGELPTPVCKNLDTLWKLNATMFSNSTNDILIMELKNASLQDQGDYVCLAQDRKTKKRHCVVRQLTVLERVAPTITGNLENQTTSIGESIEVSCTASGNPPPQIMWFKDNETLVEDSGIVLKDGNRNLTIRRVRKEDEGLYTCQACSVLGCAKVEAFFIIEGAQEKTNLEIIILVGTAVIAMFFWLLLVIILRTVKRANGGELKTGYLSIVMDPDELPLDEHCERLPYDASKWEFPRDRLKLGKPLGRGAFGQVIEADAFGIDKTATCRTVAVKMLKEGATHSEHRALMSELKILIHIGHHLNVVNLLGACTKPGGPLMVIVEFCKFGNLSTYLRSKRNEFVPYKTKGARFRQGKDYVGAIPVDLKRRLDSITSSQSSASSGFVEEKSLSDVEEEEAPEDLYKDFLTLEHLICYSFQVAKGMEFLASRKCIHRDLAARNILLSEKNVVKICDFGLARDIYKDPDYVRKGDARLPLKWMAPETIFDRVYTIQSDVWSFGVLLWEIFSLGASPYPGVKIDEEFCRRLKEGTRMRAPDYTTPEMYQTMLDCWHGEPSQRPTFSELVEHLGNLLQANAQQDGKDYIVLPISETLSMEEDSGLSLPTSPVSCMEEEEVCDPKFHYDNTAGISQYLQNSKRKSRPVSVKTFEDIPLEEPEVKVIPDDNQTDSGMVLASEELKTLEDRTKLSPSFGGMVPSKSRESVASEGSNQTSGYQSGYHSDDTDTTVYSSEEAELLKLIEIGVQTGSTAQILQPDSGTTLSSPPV
Sequence of Histone deacetylase 4 (P56524 whole entry, the tested form may be a part): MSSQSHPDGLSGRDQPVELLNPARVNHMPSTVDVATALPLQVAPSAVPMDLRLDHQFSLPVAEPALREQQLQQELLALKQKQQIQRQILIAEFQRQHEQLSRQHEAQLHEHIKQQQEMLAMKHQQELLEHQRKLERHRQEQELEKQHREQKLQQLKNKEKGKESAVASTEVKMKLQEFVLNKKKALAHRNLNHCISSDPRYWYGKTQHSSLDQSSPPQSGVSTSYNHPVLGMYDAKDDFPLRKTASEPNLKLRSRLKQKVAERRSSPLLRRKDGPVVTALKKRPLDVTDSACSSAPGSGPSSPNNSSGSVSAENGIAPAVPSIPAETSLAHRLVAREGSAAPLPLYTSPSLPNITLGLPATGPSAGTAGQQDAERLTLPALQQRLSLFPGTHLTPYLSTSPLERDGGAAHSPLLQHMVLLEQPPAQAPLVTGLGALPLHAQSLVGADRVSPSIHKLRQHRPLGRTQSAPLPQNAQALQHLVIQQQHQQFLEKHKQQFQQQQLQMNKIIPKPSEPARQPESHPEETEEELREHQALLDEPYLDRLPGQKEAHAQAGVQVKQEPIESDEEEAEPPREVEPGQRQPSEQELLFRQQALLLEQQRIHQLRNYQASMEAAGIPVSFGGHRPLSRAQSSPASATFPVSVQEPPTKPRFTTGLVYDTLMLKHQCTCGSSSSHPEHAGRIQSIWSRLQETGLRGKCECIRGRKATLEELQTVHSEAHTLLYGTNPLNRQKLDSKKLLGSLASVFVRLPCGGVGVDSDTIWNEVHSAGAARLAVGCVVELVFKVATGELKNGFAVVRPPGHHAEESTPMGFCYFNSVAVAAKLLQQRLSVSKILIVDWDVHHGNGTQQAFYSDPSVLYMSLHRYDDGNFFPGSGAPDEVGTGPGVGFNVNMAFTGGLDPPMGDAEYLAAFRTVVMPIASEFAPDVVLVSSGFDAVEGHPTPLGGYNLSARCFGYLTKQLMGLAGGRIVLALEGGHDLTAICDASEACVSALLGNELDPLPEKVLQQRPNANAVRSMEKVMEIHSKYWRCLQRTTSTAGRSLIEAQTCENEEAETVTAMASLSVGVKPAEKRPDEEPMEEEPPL

pIC50 [1] | inhibition [2] [%] | pIC50 [3] | pIC50 [4] | pIC50 [5] | pIC50 [6] | pIC50 [7] | Tm [9] [°C] | SMILES | inhibition [8]
< 4.30 | 56.7 | 5.30 | 4.55 | 4.33 | 4.71 | 4.72 |  | O=C1NC(=O)/C(=C\c2ccc(OCC(=O)N3N=C(c4ccc(F)cc4)CC3c3ccco3)cc2)S1 (stereo not drawn) | Active
5.17 | 22.4 |  |  |  |  |  | 57.3 | O=C1NC(=O)/C(=C\c2ccc(OCC(=O)N3N=C(c4ccc(F)cc4)CC3c3ccc(Cl)c(Cl)c3)cc2)S1 (stereo not drawn) | 
< 4.30 |  |  |  |  |  |  | 56.7 | O=C1NC(=O)/C(=C\c2ccc(OCC(=O)N3N=C(c4ccccc4)CC3c3ccc(Cl)c(Cl)c3)cc2)S1 (stereo not drawn) | 
